SENP1 FRET inh = human SENP1 catalytic domain inhibitors, primary screen, biochemical, FRET, uHTS; Sentrin-specific protease 1 (Homo sapiens), Q9P0U3; 0.21% of 360,000 active; recombinant SENP1 catalytic domain, CyPet-SUMO1-YPet FRET cleavage; inhibition, % at 10 µM;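 active = inhibition at least 30% at 10 µM, raw YFP signal under a set limit, fluorescence ratio 0.5 to 1.5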;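 also: 0% = enzyme with DMSO and 100% = no enzyme wells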
Target sequence (Q9P0U3 419-644 limits assumed): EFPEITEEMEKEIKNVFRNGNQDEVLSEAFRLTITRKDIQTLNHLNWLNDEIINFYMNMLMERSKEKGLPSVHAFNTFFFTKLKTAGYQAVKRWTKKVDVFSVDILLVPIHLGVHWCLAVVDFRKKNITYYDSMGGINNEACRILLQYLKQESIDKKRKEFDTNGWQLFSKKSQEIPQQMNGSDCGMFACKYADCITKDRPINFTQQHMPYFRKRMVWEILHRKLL
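Test system: hSENP1 catalytic domain, recombinant; Amount: 20 pM final SENP1 enzyme; Medium: Tris pH 8 buffer plus EDTA, NaCl, BME, BSA, NP40, catalase; Schedule: 50 min enzyme reaction, room temperature, light-protected; Technique: FRET fluorescence in CFP and YFP emission channels; Controls: no-enzyme wells low, DMSO-plus-enzyme wells high control.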
FXN GAA850 act = FXN promoter activators, primary screen, cell-based, luciferase luminescence, HEK293 lucGAA850; HEK293 lucGAA850 FXN promoter luciferase reporter, 24 h; percent of 10 µM SAHA response; activation, % at 6 µM; 0.56% of 360,000 active;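 active = activation above the average of all compounds screened plus 3 SD, cutoff fixed separately per campaign, cut at about 7.5% in these data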;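 also: 0% = DMSO wells and 100% = 10 µM SAHA wells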
HDAC3 inhib = HDAC3 deacetylase inhibitors, primary screen, biochemical, fluorescence, cell-free homogeneous. 0.15% of 320,000 active. inhibition, % at 8.3 µM. recombinant HDAC3, fluorogenic peptide/trypsin coupled. Histone deacetylase 3 (Homo sapiens), O15379; in the data active = inhibition above about 26%, passing the limit was not always enough; inconclusive = no clear call, values can overlap the other calls
PfM18AAP inh-1 = PfM18AAP inhibitors, malaria aminopeptidase, primary screen, biochemical, QFRET, recombinant enzyme; M18 aspartyl aminopeptidase (Plasmodium falciparum 3D7); H-Glu-NHMec fluorogenic cleavage; inhibition, % at 7.35 µM; 1.2% of 290,000 active; AID 1822, 2009;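 active = inhibition above the campaign mean inhibition over all tested compounds plus 3 SD, cut at about 28% in these data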;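 also: 0% = plate median of test compound wells and 100% = 2 mM ZnCl2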
AHR act = AHR activators, primary screen, cell-based, luminescence, luciferase reporter, human; 2.5% of 320,000 active; activation, % at 5 µM; AHR-responsive luciferase reporter cells; Aryl hydrocarbon receptor (Homo sapiens), P35869; AID 2796, 2010; in the data active = activation above about 47%;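 also: 0% = vehicle wells and 100% = reference agonist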
CTSL1 counter-1 = Fasciola hepatica cathepsin L1 inhibitors, primary screen, counter-screen for PFM18AAP inhibitor project, biochemical, QFRET, fluorogenic peptide substrate | recombinant F. hepatica cathepsin L1, Z-Leu-Arg-MCA fluorescence | inhibition, % at 5.96 µM | 0.49% of 300,000 active;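 active = inhibition above the mean of all tested compounds plus 3 SD, set per screening campaign, cut at about 17% in these data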;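 also: 0% = plate median of test compound wells and 100% = 1 µM Z-Phe-Ala-diazomethylketone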
PfM18AAP inh-2 = PfM18AAP inhibitors, malaria aminopeptidase, confirmation, biochemical, QFRET, recombinant enzyme, triplicate. shares compounds with PfM18AAP inh-1. H-Glu-NHMec fluorogenic cleavage. inhibition, % at 7.35 µM. 28% of 2,400 active. AID 2170, 2009;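 active = mean inhibition over replicate wells above the hit cutoff set for the earlier primary screen, cut at about 29% in these data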;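 also: 0% = median of test compound wells and 100% = 2 mM ZnCl2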
CTSL1 counter-2 = cathepsin L1 inhibitors, retest, confirmation, counter-screen for PFM18AAP inhibitor project, biochemical, QFRET, triplicate; shares compounds with PfM18AAP inh-1; inhibition, % at 5.96 µM; purified cathepsin L1, Z-Leu-Arg-MCA fluorescence; 2,400 tested, under 10 active;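 active = average inhibition across replicates above the hit cutoff set in the earlier primary screen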;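 also: 0% = median of test compound wells and 100% = Z-Phe-Ala-diazomethylketone 1 µM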
Target sequence (P07711 whole entry, looked up): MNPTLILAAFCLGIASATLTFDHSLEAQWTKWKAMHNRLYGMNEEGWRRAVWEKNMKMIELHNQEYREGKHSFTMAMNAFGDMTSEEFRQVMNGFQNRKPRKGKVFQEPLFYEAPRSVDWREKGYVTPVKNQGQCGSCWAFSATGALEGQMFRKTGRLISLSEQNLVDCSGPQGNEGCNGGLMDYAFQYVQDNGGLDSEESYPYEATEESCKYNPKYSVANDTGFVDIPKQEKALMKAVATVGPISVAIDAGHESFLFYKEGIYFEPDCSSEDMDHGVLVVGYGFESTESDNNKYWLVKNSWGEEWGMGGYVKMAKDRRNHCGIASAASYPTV
* marks the source's active call; other numbers are inactive results; ? = inconclusive; · = not tested or not shown. This is a sample that favours compounds with a hit; in the whole collection about 4.2% have one here.

SMILES	SENP1 FRET inh	FXN GAA850 act	HDAC3 inhib	PfM18AAP inh-1	AHR act	CTSL1 counter-1	PfM18AAP inh-2	CTSL1 counter-2
O=S(=O)(c1cnc[nH]1)N1CCN(c2ccc(Cl)cc2)CC1	-11.0	2.1	7.6	1.4	0.8	0.4	·	·
COCCn1c(=S)[nH]c2cc(C(=O)NC3CCCC(C)C3C)ccc2c1=O (centres undefined)	2.2	2.5	·	·	·	·	·	·
CCN(CC)CCNc1ccc(CO)c2sc3ccccc3c(=O)c12	22.5	-2.1	6.3	19.1	21.1	1.5	·	·
COc1ccc(CN2C(=O)CN(S(C)(=O)=O)CC2(C)C(=O)Nc2c(C)cccc2C)cc1OC (centres undefined)	0.4	·	·	·	·	·	·	·
O=C1c2ccccc2CC1Sc1nnc(-c2ccncc2)o1 (centres undefined)	2.2	0.7	-6.3	46.1*	62.5*	-5.5	-56.8	-3.8
Oc1ccc(/C=N/N(c2ccccc2)c2ccccc2)c(O)c1O	9.6	2.5	1.4	47.6*	0.3	4.1	-14.6	-7.6
CCOC(=O)CN1NC2(CCC(C)CC2)NC1=S (centres undefined)	-1.4	-0.8	2.5	42.6*	-5.0	-1.3	-47.9	-2.7
NC(=O)CC(NC(=O)c1cccc(Br)c1)c1ccc(NC2CCCCCCC2)c([N+](=O)[O-])c1 (centres undefined)	2.3	0.8	-4.6	-0.2	-2.3	-3.7	·	·
CCN(CC)c1ccc(NC(=O)c2ccc(Br)o2)c(C)c1	0.3	4.1	4.0	14.0	-5.5	-5.7	·	·
O=C(Nc1nnc(S(=O)(=O)N2CCCCCC2)s1)c1ccccc1Br	-6.8	-0.9	-0.3	-2.5	0.4	5.3	·	·
Cc1ccc(C(=O)/C=C\C(=O)c2ccc(C)cc2)cc1	-0.4	3.7	-5.9	-10.0	0.4	-3.2	·	·
CCOC(=O)c1c(C)n(-c2ccc(C)cc2)c2c(C(C(C)=O)C(=O)O)c(Br)c(O)c(O)c12 (centres undefined)	-4.2	3.3	1.7	64.8*	8.4	7.2	37.3*	2.9
NNc1nc2ccccc2c(=O)n1Cc1ccccc1	0.1	0.2	-3.0	54.2*	6.7	-1.8	38.6*	3.2
Cc1ccc(C(c2sc3ncnn3c2O)N2CCC(C)CC2)cc1 (centres undefined)	-0.5	-0.2	9.1	55.9*	0.7	-0.9	-23.6	-0.4
CN(C)c1ccc(CNc2ncn[nH]2)cc1	2.1	-0.5	-3.9	36.9*	3.9	-3.5	-8.9	-1.5
CNC(=S)Nc1cccc(S(=O)(=O)NCc2ccco2)c1	-1.0	1.0	-3.7	·	-1.5	·	·	·
COc1ccccc1NC(=O)c1oc2ccccc2c1NC(=O)c1cc(OC)c(OC)c(OC)c1	-0.2	1.1	1.3	4.2	21.2	-2.1	·	·
O=C(Oc1ccc(Br)cc1C(=S)N1CCOCC1)c1ccc(F)cc1	1.6	0.0	3.3	32.5*	-2.7	0.2	-17.8	10.4
O=C(c1ccc(SCc2ccco2)c([N+](=O)[O-])c1)N1CCOCC1	0.7	0.1	-1.1	34.5*	3.1	5.5	-35.6	-6.1
Oc1cccc(/C=N/N2CCCCC2)c1O	0.4	3.1	2.9	44.7*	1.1	-13.2	21.5	-3.1
CCn1ncc(C(=O)Nc2ccccc2C)c1C	2.8	1.6	-3.7	3.8	-1.6	-6.1	·	·
Oc1ccccc1N=Cc1c(O)ccc2oc3c(c12)CCCC3	22.6	3.4	0.6	39.1*	31.8	-6.4	8.9	2.6
Cc1[nH]c2ccccc2c1C(=O)C(=O)NCc1nnnn1-c1ccc(F)cc1	2.3	-0.2	·	·	·	·	·	·
CCn1c(=N)n(CC(=O)c2ccco2)c2ccccc21	-6.5	-0.8	5.3	-0.8	17.6	-2.3	·	·
O=C(N/N=C/c1ccccn1)c1ccc(NC(=O)c2ccccc2Cl)cc1	-9.7	-2.2	8.0	-3.7	1.4	7.0	·	·
SMILES	SENP1 FRET inh	FXN GAA850 act	HDAC3 inhib	PfM18AAP inh-1	AHR act	CTSL1 counter-1	PfM18AAP inh-2	CTSL1 counter-2
COc1cc(/C=N/Nc2cc(C)nc(NS(=O)(=O)c3ccccc3)n2)ccc1O	-3.9	-1.0	4.0	32.5*	0.4	9.6	-23.0	-6.3
Cc1ccc(NC(=O)c2oc3ccccc3c2NC(=O)c2ccc3c(c2)OCO3)cc1	1.2	1.2	0.1	-9.9	7.2	-1.6	·	·
Oc1ccc(/C=N/N(c2ccccc2)c2ccccc2)cc1O	-3.9	2.0	0.8	66.8*	2.2	-0.1	41.8*	-7.6
CN(C)CCn1c(=O)n(-c2ccc(F)cc2)c(=O)c2c3c(sc21)CCCCC3	-0.8	3.0	0.3	0.8	-2.0	-1.4	·	·
O=C(Cn1cncn1)c1ccc(Cl)cc1	1.9	-1.8	-11.4	59.0*	2.2	-6.2	35.9*	2.5
CCn1c2ccccc2c2cc(/C=N/n3cnnc3)ccc21	0.2	-10.7	-13.1	-4.0	14.3	6.0	·	·
Oc1ccc(/C=N/N2CCCCC2)c(O)c1O	37.5*	0.3	6.8	48.1*	1.8	-5.6	1.4	-8.1
CC(=O)NNc1nc2ccccc2s1	1.2	-1.2	2.0	50.8*	19.9	0.9	16.4	1.6
O=C(NC1CCCCCC1)c1ccc[nH]c1=S	0.8	3.5	-8.7	53.2*	4.8	0.3	-0.1	0.3
Cc1cc(CC(C)C)n(-c2nc3ccccc3c(=O)n2OCC(=O)N(C)C)n1	2.7	1.3	-0.3	-5.5	15.0	-0.4	·	·
C=CCN=c1scc(-c2ccco2)n1/N=C/c1ccc(O)c(O)c1O	4.1	7.1	12.8	44.8*	5.6	-0.4	3.7	-1.5
Cc1oc2ccc(O)cc2c1C(=O)OC(C)C	-3.9	-1.3	-0.6	-5.4	-2.7	-1.1	·	·
CC(=O)N1CC[n+]2c(-c3ccc(Cl)cc3)csc21	1.2	1.4	13.2	38.8*	1.5	-1.2	4.8	-10.4
Cc1ccc(S(=O)(=O)Nc2ccc(O)c3cccnc23)cc1	-1.0	2.5	2.3	48.6*	1.6	0.7	30.1*	-11.1
COc1ccc(N(CC(=O)Nc2ccccc2C(=O)N2CCCC2)S(C)(=O)=O)cc1	-1.3	2.2	-4.4	-2.2	-0.2	2.7	·	·
CN1C(=S)SC(N(O)C(=O)Nc2ccccc2)C1(C)C (centres undefined)	1.1	-0.5	2.2	7.7	9.5	1.6	·	·
CCCn1c(-c2ccc(F)cc2)n[nH]c1=S	0.1	0.9	-9.4	35.5*	0.5	-1.5	13.9	0.7
